Tests used:
[1] = In vitro effective dose which provides 50% protection of ATH-8 cells against the cytopathic effect of HIV; assay type: functional; conditions: Homo sapiens, read-out: ED50 (the source's name)
Summary of the method: (§1)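 ATH-8 cells infected with HIV-1 (HTLV-III_B strain) and read as the dose giving 50% protection against viral cytopathic effect. Reported as a range from ≥3 experiments, each including a standard such as AZT.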

[2] = In vitro cytotoxicity against uninfected ATH-8 (human T-cell) cell line.; assay type: functional; conditions: read-out: CD50 (the source's name)
Summary of the method: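 Uninfected ATH-8 cells; the value is the dose that reduces viability by 50%. Concentrations tested up to […].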

[3] = test system: Human immunodeficiency virus 1; experiment: Concentration required to inhibit HIV replication by 50%; assay type: functional, organism-based
Summary of the method: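 Human PBM from a normal donor, isolated by Ficoll-Hypaque and stimulated with PHA (5 μg/mL) for 24 h in RPMI 1640/15% FBS/IL-2. Cells plated at 5 × 10⁵ per well and infected with 20 TCID₅₀ of AZT-resistant patient isolate HIV-1 ERS 205pre, with drug added. Incubated at 37 °C for 7 days; half the medium and drug replaced on day 4. Day-7 supernatant p24 gag measured by radioimmunoassay.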

[4] = In vitro effective dose which provides 50% protection of ATH-8 cells against the cytopathic effect of HIV; range 5-15 uM; assay type: functional; conditions: Homo sapiens, read-out: ED50 (the source's name); summary of the method: as §1
[5] = In vitro effective dose which provides 50% protection of ATH-8 cells against the cytopathic effect of HIV; range 5-10 uM; assay type: functional; conditions: Homo sapiens, read-out: ED50 (the source's name)
[6] = In vitro effective dose which provides 50% protection of ATH-8 cells against the cytopathic effect of HIV; Range 5-10 uM; assay type: functional; conditions: Homo sapiens, read-out: ED50 (the source's name)
[7] = In vitro effective dose which provides 50% protection of ATH-8 cells against the cytopathic effect of HIV; range 10-50 uM; assay type: functional; conditions: Homo sapiens, read-out: ED50 (the source's name); summary of the method: as §1

| EC50 [1] [µM] | IC50 [3] [µM] | Structure (SMILES) | CC50 [2] [µM] | further results |
| --- | --- | --- | --- | --- |
| > 100 | – | OC[C@H]1C[C@@H](n2cnc3c(O)ncnc32)CO1 | > 100 | – |
| > 100 | – | Cc1cn([C@H]2CO[C@@H](CO)C2)c(=O)[nH]c1=O | > 100 | – |
| – | 8.2 | Nc1ncnc2c1ncn2[C@H]1CO[C@@H](CO)C1 | > 100 | EC50 [4]: 5 µM |
| – | – | Nc1ncnc2c1ncn2[C@H]1CC[C@@H](CO)O1 | > 200 | EC50 [5]: 5 µM |
| > 100 | – | Nc1ccn([C@H]2CO[C@@H](CO)C2)c(=O)n1 | > 100 | – |
| – | 1.28 | O=c1[nH]cnc2c1ncn2[C@H]1CC[C@@H](CO)O1 [DIDANOSINE] | – | – |
| – | – | Nc1nc(O)c2ncn([C@H]3CC[C@@H](CO)O3)c2n1 | > 200 | EC50 [6]: 5 µM |
| – | 17.5 | Nc1nc(O)c2ncn([C@H]3CO[C@@H](CO)C3)c2n1 | > 500 | EC50 [7]: 10 µM |
